# Screening results: PubChem BioAssay, several laboratories
# An excerpt weighted towards active compounds, which were near 4.3% of everything screened.
# PREPL inhibitor: inhibits the human prolyl oligopeptidase-like enzyme. recombinant PREPL, fluorescence polarization activity-based probe. Q4J6C6. inhibition, % at 5.96 µM. AID 2751. hit rate 0.68% among 320,000; in the data active = inhibition above about 43%
# UBC9 SUMO inh: SUMOylation inhibition; P63279; HTRF SUMOylation assay, SAE1/SAE2 + UBC9, in vitro; inhibition, % at 35 µM; hit rate 0.36% among 290,000; AID 2006; in the data active = inhibition above about 50%, passing the limit was not always enough; inconclusive = no clear call, values can overlap the other calls
# ALR H2O2 inh: inhibitors of human sulfhydryl oxidase ALR; AID 485317; purified ALR, DTT oxidation, H2O2 HRP-luminol luminescence; inhibition, % (test concentration not listed); P55789; hit rate 3.8% among 290,000;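 active = mean replicate inhibition above about 79%, with every replicate also reaching it, limit read from the data; inconclusive = only one of the two criteria met; inactive = mean below limit and not every replicate reaching it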
# Target sequence (P55789 whole entry, looked up): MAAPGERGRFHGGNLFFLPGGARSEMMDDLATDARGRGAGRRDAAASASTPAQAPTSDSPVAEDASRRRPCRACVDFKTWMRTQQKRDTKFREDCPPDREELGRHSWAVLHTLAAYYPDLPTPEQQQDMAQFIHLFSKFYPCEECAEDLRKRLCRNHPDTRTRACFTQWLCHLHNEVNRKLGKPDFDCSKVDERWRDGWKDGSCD
# UBC13 inh: blocks human UBC13 polyubiquitin chain formation. inhibition, % at 20 µM. hit rate 0.47% among 330,000. TR-FRET. P61088; in the data active = inhibition above about 45%, passing the limit was not always enough; inconclusive = no clear call, values can overlap the other calls
# Rin1 Abl inh: human Rin1-Abl interaction inhibition; P00519+Q13671; TR-FRET Rin1/Abl binding, biochemical; inhibition, % at 7.35 µM; hit rate 0.4% among 360,000; AID 588664; in the data active = inhibition above about 5%, passing the limit was not always enough
# RBBP9 inh: inhibitors of human serine hydrolase RBBP9; inhibition, % at 7.94 µM; AID 1515; hit rate 0.2% among 220,000; recombinant RBBP9, FP-Rh probe fluorescence polarization; O75884;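 active = inhibition above the campaign mean of all tested compounds plus 3 SD, cut at about 14% in these data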
# Target sequence (O75884 whole entry, looked up): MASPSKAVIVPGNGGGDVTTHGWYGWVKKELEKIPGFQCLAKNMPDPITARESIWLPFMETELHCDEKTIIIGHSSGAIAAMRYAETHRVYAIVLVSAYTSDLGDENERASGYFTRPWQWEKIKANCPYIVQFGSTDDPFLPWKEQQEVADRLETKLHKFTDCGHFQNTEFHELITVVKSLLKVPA
#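 Measured by – fluorescence polarization · Test system – RBBP9 protein · Input – 2.5 µM RBBP9 dispensing solution, before mixing · Measure – percent inhibition from mP, scaled between DMSO and no-protein wells · Benchmarks – DMSO-treated enzyme wells and wells lacking RBBP9 · Times – preincubation 30 min plus labeling 45 min at 25 °C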
# Casp3 counter: counter-screen for UBC13 inhibitors: human caspase-3 inhibition. shares compounds with UBC13 inh. Recombinant caspase-3, Caspase-Glo 3/7 luminescence, 60 min. inhibition, % at 20 µM. hit rate 4% among 1,400. AID 488856;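 active = mean inhibition across replicates above about 26%, limit read from the data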
# UBC13 confirm: confirmation of human UBC13 polyubiquitin inhibitors. inhibition, % at 10 µM. UBC13 polyubiquitination, TR-FRET, biochemical. AID 488859. hit rate 68% among 1,400. shares compounds with UBC13 inh; in the data active = inhibition above about 45%; inconclusive = no clear call, values can overlap the other calls
# A number is an active result; - = inactive; ? = inconclusive; . = not tested or not shown.
SMILES,PREPL inhibitor,UBC9 SUMO inh,ALR H2O2 inh,UBC13 inh,Rin1 Abl inh,RBBP9 inh,Casp3 counter,UBC13 confirm
CCSc1nc(N2CCCCC2)c2c(c1C#N)CCCC2,-,-,.,47,-,-,-,46
N#CCSc1nc2ccccc2c(=O)n1CCCC(=O)NCc1ccco1,-,-,-,-,-,-,.,.
CCN(C(=O)CSc1nnc(-c2ccccc2)n1C)C1CCS(=O)(=O)C1 (centres undefined),-,-,-,-,-,-,.,.
CCOC(=O)C1c2cccc(O)c2CCN1C(C)=O (centres undefined),.,.,.,.,-,.,.,.
CC(C)(C)c1ccc(-c2nc3c(C#N)c(-c4ccc5c(c4)OCO5)ccn3n2)cc1,-,-,-,48,-,-,-,?
Cc1nc2ccccc2c(=O)n1NC(=O)/C=C/c1ccc(Br)cc1,-,-,-,59.7,-,-,-,52.9
COc1ccc(NC(=O)CS(=O)CC(=O)Nc2cc(Cl)ccc2OC)cc1 (centres undefined),-,-,-,53.6,-,-,-,53.3
COc1ccc(-c2noc(CCCC(=O)Nc3ccc(C(N)=O)cc3)n2)cc1OC,-,-,.,-,-,-,.,.
Cc1cccc(N2CCN(c3ccc4cc(S(=O)(=O)N5CCCCC5)ccc4n3)CC2)c1C,-,-,-,52,-,.,-,?
CC(C)c1ccc(OCC(=O)Nc2ccc3oc(=O)ccc3c2)cc1,-,-,-,-,-,.,.,.
CC(C)(C)OC(=O)N1CCC(C(=O)Nc2ccc(C(=O)N3CCOCC3)cc2)CC1,-,.,-,-,-,.,.,.
c1ccc(CNc2nc(NCc3ccccc3)c3ccccc3n2)cc1,-,-,-,75,-,-,-,92
COc1cccc(NC(=S)/C(=C(\[O-])c2cc(C)n(-c3ccccc3F)c2C)[n+]2ccc(N(C)C)cc2)c1,-,-,-,-,-,-,.,.
O=C(Nc1ccccc1)NC1CCN(Cc2ccccc2)CC1,-,-,-,-,-,-,.,.
COC(=O)C1=C(C)N(Cc2ccccc2)C(=NCCc2ccccn2)N[C@H]1c1cccc(C(F)(F)F)c1,-,.,-,51.7,-,.,-,58.1
C(=C\c1ccc2nncn2c1)/c1ccccc1,.,.,.,.,-,.,.,.
CCC(C)(C)NC(=O)C(c1ccc(C)o1)N(Cc1ccc2c(c1)OCO2)C(=O)c1snc(C(N)=O)c1N (centres undefined),-,-,-,78,-,.,-,86
CCc1cc2c(=O)n(-c3ccccc3)c(=S)[nH]c2s1,-,-,-,47.8,-,-,-,?
O=C(Nc1ccc(C2=NCCN2)cc1)c1ccc(C(=O)Nc2ccc(C3=NCCN3)cc2)c(Cl)c1,-,-,-,103.9,-,-,-,117.9
COCCNC(=O)C1CCCN(S(=O)(=O)c2ccc3c(c2)CC(C)N3C(=O)C2CC2)C1 (centres undefined),-,-,-,-,-,.,.,.
COc1cc(/C=N\NC(=O)c2sc(N)nc2C)cc(OC)c1OC,-,-,-,104.9,-,-,-,111.3
C[C@H](CO)N1C[C@H](C)[C@@H](CN(C)Cc2ccc(Cl)c(Cl)c2)Oc2c(NC(=O)Cc3ccccc3)cccc2C1=O,-,.,-,-,-,.,.,.
CN(C)CCNc1oc(COc2ccc(Cl)cc2Cl)nc1C#N,-,-,-,90.8,-,-,-,97.6
O=C(COC(=O)c1cccc(F)c1)Nc1ccc(Cl)cn1,-,.,-,-,-,.,.,.
COc1ccc(NC2CC(=O)N(C(C)C)C2=O)cc1 (centres undefined),-,-,-,-,-,-,.,.
Cc1c(NC(=O)CCCN2C(=O)c3cccc4cccc(c34)C2=O)c(=O)n(-c2ccccc2)n1C,-,-,-,81,-,-,-,94
CN(C)CCCn1cnc2c(c1=N)C(c1ccccc1)c1ccc3ccccc3c1O2 (centres undefined),-,-,-,71,-,.,-,82
Oc1cccc(/C=N/Nc2cccc3cccnc23)c1,.,-,.,-,-,-,.,.
CCCC(C(=O)NC(C)(C)C)N(C(=O)c1snc(C(N)=O)c1N)c1ccc2c(c1)OCCO2 (centres undefined),-,-,-,65.0,-,-,-,85.5
